Test results reported in ChEMBL document CHEMBL1147076, “Antitumor activity of MLN8054, an orally active small-molecule inhibitor of Aurora A kinase” (Proc Natl Acad Sci U S A, 2007).
Activity calls are given as the source filed them. No cut-off for these calls is given here.

Tests used:
[1] = target: Fibroblast growth factor receptor 1 (Homo sapiens) (UniProt P11362); assay: Activity of human FGFR1 kinase at 1 uM
Method in brief: (§1)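 Single-point kinase profiling: each kinase in a 226-kinase panel tested with compound at 1 μM and ATP at 10 μM in every assay, run by an external screening service.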

[2] = target: Serine/threonine-protein kinase Nek6 (Homo sapiens) (UniProt Q9HC98); assay: Activity of human NEK6 kinase at 1 uM
Chain of Serine/threonine-protein kinase Nek6 (Homo sapiens) (Q9HC98 whole entry): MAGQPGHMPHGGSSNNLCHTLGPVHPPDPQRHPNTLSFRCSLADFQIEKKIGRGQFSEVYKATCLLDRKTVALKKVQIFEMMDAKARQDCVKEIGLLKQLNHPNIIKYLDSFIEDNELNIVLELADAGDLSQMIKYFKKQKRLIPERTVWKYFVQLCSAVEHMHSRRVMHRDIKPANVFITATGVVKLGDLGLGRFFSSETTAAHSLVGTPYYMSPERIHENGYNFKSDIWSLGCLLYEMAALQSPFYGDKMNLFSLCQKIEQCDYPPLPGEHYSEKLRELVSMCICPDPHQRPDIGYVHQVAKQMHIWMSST
Method in brief: (§2)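 Single-point screen in a 226-kinase panel run by an outside service. Test compound at 1 μM with ATP at 10 μM in every assay. Other assay conditions are not given.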

[3] = target: PAS domain-containing serine/threonine-protein kinase (Homo sapiens) (UniProt Q96RG2); assay: Activity of human PASK kinase at 1 uM; method in brief: as §1
Chain of PAS domain-containing serine/threonine-protein kinase (Homo sapiens) (Q96RG2 whole entry, the tested form may be a part): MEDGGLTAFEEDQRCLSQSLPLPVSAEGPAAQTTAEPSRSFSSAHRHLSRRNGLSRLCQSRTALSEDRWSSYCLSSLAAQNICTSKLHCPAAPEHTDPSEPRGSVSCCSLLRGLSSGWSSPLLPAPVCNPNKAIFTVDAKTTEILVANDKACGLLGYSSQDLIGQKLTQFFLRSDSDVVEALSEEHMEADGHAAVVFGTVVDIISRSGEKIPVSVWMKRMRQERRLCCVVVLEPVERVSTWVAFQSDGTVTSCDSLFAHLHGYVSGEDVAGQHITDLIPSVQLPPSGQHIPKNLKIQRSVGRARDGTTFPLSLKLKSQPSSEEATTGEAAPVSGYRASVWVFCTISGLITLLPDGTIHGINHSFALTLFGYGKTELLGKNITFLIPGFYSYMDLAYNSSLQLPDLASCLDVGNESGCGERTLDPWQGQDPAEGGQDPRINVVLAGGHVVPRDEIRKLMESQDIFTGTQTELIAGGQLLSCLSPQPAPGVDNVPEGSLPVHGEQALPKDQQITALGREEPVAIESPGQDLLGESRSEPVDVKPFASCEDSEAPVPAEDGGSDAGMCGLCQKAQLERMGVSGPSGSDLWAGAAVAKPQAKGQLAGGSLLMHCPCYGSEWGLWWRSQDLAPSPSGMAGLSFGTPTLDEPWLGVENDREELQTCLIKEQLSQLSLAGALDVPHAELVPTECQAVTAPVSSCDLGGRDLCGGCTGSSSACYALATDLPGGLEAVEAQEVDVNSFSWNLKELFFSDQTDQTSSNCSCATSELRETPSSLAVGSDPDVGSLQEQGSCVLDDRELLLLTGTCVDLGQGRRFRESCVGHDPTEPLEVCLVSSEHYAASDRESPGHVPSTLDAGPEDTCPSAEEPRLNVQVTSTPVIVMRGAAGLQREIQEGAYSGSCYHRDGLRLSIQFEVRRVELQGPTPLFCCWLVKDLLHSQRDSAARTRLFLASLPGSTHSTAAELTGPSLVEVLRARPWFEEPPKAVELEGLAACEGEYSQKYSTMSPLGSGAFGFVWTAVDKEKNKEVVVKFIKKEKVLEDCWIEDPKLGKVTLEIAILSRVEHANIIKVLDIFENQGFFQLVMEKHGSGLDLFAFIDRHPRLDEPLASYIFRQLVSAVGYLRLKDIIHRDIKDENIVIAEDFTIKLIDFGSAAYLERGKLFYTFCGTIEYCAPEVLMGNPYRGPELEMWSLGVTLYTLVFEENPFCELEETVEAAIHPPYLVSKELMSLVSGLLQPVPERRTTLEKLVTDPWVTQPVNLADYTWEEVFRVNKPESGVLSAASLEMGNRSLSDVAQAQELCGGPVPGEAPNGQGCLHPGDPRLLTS

[4] = target: Serine/threonine-protein kinase BRSK1 (Homo sapiens) (UniProt Q8TDC3); assay: Activity of human BrSK1 kinase at 1 uM
[5] = target: Protein kinase C beta type (Homo sapiens) (UniProt P05771); assay: Activity of human PKC-beta-1 kinase at 1 uM; method in brief: as §2
Chain of Protein kinase C beta type (Homo sapiens) (P05771 2-671 limits assumed): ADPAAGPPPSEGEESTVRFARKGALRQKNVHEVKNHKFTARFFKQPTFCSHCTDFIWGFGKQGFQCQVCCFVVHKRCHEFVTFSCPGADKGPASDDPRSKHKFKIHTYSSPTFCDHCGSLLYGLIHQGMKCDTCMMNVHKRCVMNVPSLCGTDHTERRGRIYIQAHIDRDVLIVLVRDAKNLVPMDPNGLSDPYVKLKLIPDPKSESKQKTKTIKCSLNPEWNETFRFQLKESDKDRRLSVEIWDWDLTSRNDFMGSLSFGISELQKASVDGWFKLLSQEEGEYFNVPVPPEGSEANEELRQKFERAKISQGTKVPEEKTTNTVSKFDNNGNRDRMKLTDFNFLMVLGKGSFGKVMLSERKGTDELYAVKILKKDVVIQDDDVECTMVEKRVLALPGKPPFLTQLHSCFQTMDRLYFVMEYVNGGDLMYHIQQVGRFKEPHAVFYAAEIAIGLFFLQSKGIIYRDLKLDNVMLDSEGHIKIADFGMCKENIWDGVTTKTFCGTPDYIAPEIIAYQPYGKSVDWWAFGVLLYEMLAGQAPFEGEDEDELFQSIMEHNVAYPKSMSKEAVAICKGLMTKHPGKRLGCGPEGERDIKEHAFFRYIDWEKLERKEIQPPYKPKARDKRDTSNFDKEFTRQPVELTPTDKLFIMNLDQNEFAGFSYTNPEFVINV

[6] = target: Tyrosine-protein kinase receptor TYRO3 (Homo sapiens) (UniProt Q06418); assay: Activity of human Rse kinase at 1 uM
Method in brief: (§3)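 Single-concentration screen across a 226-kinase panel run by an outside provider; test compound at 1 μM with 10 μM ATP in every assay. Other conditions not detailed.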

[7] = target: Mitogen-activated protein kinase 10 (Homo sapiens) (UniProt P53779); assay: Activity of human JNK3 kinase at 1 uM; method in brief: as §1
[8] = target: Serine/threonine-protein kinase PAK 5 (Homo sapiens) (UniProt Q9P286); assay: Activity of human PAK5 kinase at 1 uM; method in brief: as §2
PC-3 [9] = assay: Induction of apoptosis in human PC3 cells assessed as PARP cleavage at 1 uM after 24 hrs by Western blot method; type: functional, cell-based
Mus musculus = assay: Toxicity in human HCT116 cells xenografted into athymic nude NCR nu/nu mouse assessed as decrease in body weight at 30 mg/kg, QD after 21 days; type: organism-based, HCT-116; design: dose 30 mg/kg; scale not given: the % may be the effect or the level left; conditions: in vivo, 504 h
Method in brief: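 Female athymic nude NCR nu/nu mice were given HCT-116 cells (1 × 10^6) s.c. in the right flank. Drug in 10% hydroxypropyl-β-cyclodextrin/5% sodium bicarbonate was given orally (QD or BID) for 21 days. Body weight loss was recorded at the end of treatment, and neutrophil counts were also followed for the BID regimen.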

[10] = target: Protein kinase C iota type (Homo sapiens) (UniProt P41743); assay: Activity of human PKCiota kinase at 1 uM; method in brief: as §1
[11] = target: Vascular endothelial growth factor receptor 3 (Homo sapiens) (UniProt P35916); assay: Activity of human Flt4 kinase at 1 uM; method in brief: as §1
Chain of Vascular endothelial growth factor receptor 3 (Homo sapiens) (P35916 whole entry, canonical isoform): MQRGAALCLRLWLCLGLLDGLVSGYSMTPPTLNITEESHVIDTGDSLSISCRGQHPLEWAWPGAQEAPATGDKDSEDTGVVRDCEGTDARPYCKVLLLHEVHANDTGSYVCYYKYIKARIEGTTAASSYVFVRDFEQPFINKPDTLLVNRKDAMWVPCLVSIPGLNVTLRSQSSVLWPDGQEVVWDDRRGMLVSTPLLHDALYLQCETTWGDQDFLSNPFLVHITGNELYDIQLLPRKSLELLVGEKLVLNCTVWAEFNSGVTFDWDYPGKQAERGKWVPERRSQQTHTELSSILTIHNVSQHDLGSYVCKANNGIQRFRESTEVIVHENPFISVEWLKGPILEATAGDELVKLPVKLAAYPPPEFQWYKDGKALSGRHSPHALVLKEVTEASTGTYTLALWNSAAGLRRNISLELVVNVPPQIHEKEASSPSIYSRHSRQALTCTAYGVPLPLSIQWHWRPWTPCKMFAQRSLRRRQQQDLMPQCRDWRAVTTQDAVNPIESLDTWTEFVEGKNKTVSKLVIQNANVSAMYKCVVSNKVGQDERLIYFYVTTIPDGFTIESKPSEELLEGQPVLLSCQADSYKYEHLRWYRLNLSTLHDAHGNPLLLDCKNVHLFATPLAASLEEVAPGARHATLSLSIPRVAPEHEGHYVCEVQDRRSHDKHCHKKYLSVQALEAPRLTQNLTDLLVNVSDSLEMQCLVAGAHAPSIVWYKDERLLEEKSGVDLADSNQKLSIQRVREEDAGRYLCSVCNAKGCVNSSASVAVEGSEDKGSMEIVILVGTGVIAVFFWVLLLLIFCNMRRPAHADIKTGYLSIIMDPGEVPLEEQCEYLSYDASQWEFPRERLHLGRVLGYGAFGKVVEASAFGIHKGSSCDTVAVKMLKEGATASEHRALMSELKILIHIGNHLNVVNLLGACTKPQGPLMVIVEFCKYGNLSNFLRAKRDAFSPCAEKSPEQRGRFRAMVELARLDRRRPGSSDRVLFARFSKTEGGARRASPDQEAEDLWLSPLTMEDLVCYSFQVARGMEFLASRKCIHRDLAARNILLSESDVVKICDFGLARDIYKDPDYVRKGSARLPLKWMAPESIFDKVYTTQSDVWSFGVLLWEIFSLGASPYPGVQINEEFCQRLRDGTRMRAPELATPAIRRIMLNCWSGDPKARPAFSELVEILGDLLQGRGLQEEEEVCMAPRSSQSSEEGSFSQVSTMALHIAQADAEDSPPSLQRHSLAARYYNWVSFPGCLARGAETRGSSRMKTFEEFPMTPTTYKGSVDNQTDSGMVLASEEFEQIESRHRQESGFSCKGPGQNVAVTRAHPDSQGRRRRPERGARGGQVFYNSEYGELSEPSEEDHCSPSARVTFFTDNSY

[12] = target: Casein kinase I isoform delta (Homo sapiens) (UniProt P48730); assay: Activity of human CK1delta kinase at 1 uM; method in brief: as §1
[13] = target: Calcium/calmodulin-dependent protein kinase type II subunit gamma (Homo sapiens) (UniProt Q13555); assay: Activity of human CaMK2gamma kinase at 1 uM; method in brief: as §1
[14] = target: Tyrosine-protein kinase receptor UFO (Homo sapiens) (UniProt P30530); assay: Inhibition of Axl kinase at 1 uM
Method in brief: (§4)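 Single-point screen within a 226-kinase panel, with compound at 1 μM and ATP at 10 μM in all assays.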

SW480 = assay: Antiproliferative activity against human SW480 cells after 96 hrs by BrdU cell proliferation ELISA; type: functional, cell-based; conditions: SW480, 96 h
Method in brief: (§5)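 BrdU incorporation proliferation assay on cultured human tumor lines; IC50 values derived from growth inhibition.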

[15] = target: Ephrin type-B receptor 1 (Homo sapiens) (UniProt P54762); assay: Inhibition of EphB1 kinase at 1 uM; method in brief: as §4
MCF7 = assay: Antiproliferative activity against human MCF7 cells after 96 hrs by BrdU cell proliferation ELISA; type: functional, cell-based; conditions: MCF7, 96 h; method in brief: as §5
[16] = target: G protein-coupled receptor kinase 6 (Homo sapiens) (UniProt P43250); assay: Activity of human GRK6 kinase at 1 uM
[17] = target: Protein kinase C delta type (Homo sapiens) (UniProt Q05655); assay: Activity of human PKCdelta kinase at 1 uM; method in brief: as §1
MDA-MB-231 = assay: Antiproliferative activity against human MDAMB231 cells after 96 hrs by BrdU cell proliferation ELISA; type: functional, cell-based; conditions: MDA-MB-231, 96 h; method in brief: as §5
[18] = target: SRSF protein kinase 3 (Homo sapiens) (UniProt Q9UPE1); assay: Activity of human MSSK1 kinase at 1 uM
[19] = target: SRSF protein kinase 2 (Homo sapiens) (UniProt P78362); assay: Activity of human SRPK2 kinase at 1 uM; method in brief: as §2
[20] = target: Serine/threonine-protein kinase PLK3 (Homo sapiens) (UniProt Q9H4B4); assay: Activity of human Plk3 kinase at 1 uM; method in brief: as §3
[21] = target: Tyrosine-protein kinase Fer (Homo sapiens) (UniProt P16591); assay: Activity of human Fer kinase at 1 uM; method in brief: as §1
[22] = target: Macrophage colony-stimulating factor 1 receptor (Homo sapiens) (UniProt P07333); assay: Activity of human FMS kinase at 1 uM
[23] = target: Tyrosine-protein kinase CSK (Homo sapiens) (UniProt P41240); assay: Activity of human CSK kinase at 1 uM; method in brief: as §1
[24] = target: Ephrin type-B receptor 2 (Homo sapiens) (UniProt P29323); assay: Activity of human EphB2 kinase at 1 uM; method in brief: as §1
PC-3 [25] = assay: Antiproliferative activity against human PC3 cells after 96 hrs by BrdU cell proliferation ELISA; type: functional, cell-based; conditions: PC-3, 96 h; method in brief: as §5
[26] = target: Protein kinase C theta type (Homo sapiens) (UniProt Q04759); assay: Activity of human PKCtheta kinase at 1 uM; method in brief: as §1
[27] = target: Serine/threonine-protein kinase 3 (Homo sapiens) (UniProt Q13188); assay: Activity of human MST2 kinase at 1 uM
Chain of Serine/threonine-protein kinase 3 (Homo sapiens) (Q13188 whole entry): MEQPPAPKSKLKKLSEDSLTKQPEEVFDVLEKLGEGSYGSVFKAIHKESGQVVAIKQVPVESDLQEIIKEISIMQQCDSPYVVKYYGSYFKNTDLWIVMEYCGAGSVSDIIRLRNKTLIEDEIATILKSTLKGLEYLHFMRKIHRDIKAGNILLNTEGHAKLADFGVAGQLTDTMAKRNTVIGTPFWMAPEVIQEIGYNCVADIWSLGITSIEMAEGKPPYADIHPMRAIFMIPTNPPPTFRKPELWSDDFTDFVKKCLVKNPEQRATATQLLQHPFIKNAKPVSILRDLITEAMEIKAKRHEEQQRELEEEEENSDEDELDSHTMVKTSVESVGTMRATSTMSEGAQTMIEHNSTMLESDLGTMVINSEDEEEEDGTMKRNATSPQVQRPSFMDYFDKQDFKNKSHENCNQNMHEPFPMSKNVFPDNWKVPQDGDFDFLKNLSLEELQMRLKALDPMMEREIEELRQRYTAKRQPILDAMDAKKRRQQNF

PC-3 [28] = assay: Cell cycle arrest in human PC3 cells by accumulation at G1 phase at 1 uM after 24 hrs by flow cytometry relative to control; type: functional
[29] = target: Tyrosine-protein kinase Fes/Fps (Homo sapiens) (UniProt P07332); assay: Activity of human Fes kinase at 1 uM; method in brief: as §1
[30] = target: CDK3/Cyclin E (Homo sapiens) (UniProt P24864+Q00526); assay: Activity of human CDK3/cyclin E kinase at 1 uM; type: protein-complex assay; method in brief: as §1
[31] = target: G protein-coupled receptor kinase 5 (Homo sapiens) (UniProt P34947); assay: Activity of human GRK5 kinase at 1 uM; method in brief: as §1
[32] = target: Phosphatidylinositol 4,5-bisphosphate 3-kinase catalytic subunit gamma isoform (Homo sapiens) (UniProt P48736); assay: Activity of human PI 3-kinase gamma at 1 uM; method in brief: as §1
[33] = target: Ephrin type-A receptor 1 (Homo sapiens) (UniProt P21709); assay: Inhibition of EphA1 kinase at 1 uM; method in brief: as §4
[34] = target: Angiopoietin-1 receptor (Homo sapiens) (UniProt Q02763); assay: Activity of human Tie2 kinase at 1 uM; method in brief: as §2
PC-3 [35] = assay: Increase in mitotis in human PC3 cells assessed as mitotic cell count after 24 hrs; type: functional
Method in brief: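 Cultured cells were exposed to drug for 24 h and stained with MPM2 (mitotic marker) and Hoechst. Cells were imaged on a high-content imaging system, and the percentage of Hoechst-stained cells positive for MPM2 was calculated.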

Chain of Fibroblast growth factor receptor 1 (Homo sapiens) (P11362 22-822 limits assumed): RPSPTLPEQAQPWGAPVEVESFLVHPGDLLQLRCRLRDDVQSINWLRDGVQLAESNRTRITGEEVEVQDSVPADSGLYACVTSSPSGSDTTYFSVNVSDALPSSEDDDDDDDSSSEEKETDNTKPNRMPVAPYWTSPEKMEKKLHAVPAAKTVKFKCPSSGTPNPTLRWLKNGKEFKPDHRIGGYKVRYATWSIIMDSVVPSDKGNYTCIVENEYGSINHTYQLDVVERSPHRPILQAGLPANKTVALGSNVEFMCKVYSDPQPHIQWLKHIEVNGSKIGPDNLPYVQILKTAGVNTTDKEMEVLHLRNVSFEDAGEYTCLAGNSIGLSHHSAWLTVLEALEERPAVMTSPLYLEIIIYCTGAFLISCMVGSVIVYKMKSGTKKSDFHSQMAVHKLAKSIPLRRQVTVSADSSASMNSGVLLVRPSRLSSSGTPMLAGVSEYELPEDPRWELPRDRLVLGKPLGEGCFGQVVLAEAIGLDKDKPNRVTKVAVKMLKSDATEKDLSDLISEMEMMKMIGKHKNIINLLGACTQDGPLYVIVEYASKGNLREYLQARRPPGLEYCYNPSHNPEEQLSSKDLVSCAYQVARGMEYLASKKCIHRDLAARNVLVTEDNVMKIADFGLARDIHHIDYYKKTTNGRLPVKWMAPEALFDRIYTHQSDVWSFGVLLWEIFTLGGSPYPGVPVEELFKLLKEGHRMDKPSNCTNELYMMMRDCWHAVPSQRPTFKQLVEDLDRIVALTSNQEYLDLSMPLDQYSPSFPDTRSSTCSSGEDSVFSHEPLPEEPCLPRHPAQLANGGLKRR

Activity [1]: 43% | Activity [2]: 92% | Activity [3]: 114% | Activity [4]: 92% | Activity [5]: 98% | Activity [6]: 56% | Activity [7]: 125% | Activity [8]: 100% | Activity [10]: 109% | Activity [11]: 6% | Activity [12]: 129% | Activity [13]: 112% | inhibition [14]: 59% | IC50 (SW480): 860 nM | inhibition [15]: 65% | IC50 (MCF7): 670 nM | Activity [16]: 110% | Activity [17]: 109% | IC50 (MDA-MB-231): 740 nM | Activity [18]: 100% | Activity [19]: 87% | Activity [20]: 105% | Activity [21]: 57% | Activity [22]: 95% | Activity [23]: 105% | Activity [24]: 69% | IC50 (PC-3 [25]): 790 nM | Activity [26]: 112% | Activity [27]: 100% | Activity [29]: 133% | Activity [30]: 105% | Activity [31]: 109% | Activity [32]: 106% | inhibition [33]: 71% | Activity [34]: 51%
SMILES: O=C(O)c1ccc(Nc2ncc3c(n2)-c2ccc(Cl)cc2C(c2c(F)cccc2F)=NC3)cc1 [MLN-8054]
Activity (PC-3 [9]): Active | Activity (Mus musculus): < 2% | Activity (PC-3 [28]): 36.1% | Activity (PC-3 [35]): 12%
